# In publication PMC4203513 (Autophagy, 2014):
# “Also recorded” adds a separate entry of the source. Like-named read-outs stand apart in the source and are kept apart here.
# Key:
# newly diagnosed GB = settings: radiation and carmustine with or without CQ; cited from earlier work
# [1] = tested on: patients with newly diagnosed glioblastoma; type: in vivo, human
# [2] = tested on: patients with newly diagnosed glioblastoma; assay: Phase II adverse events related to study drug; type: in vivo, human
# [3] = tested on: autophagic vacuoles in peripheral blood mononuclear cells; assay: Electron microscopy scoring of autophagic vacuoles in PBMC; type: in vivo, human
# Method in brief: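 PBMC were fixed in 2% glutaraldehyde and held at 4 °C. Micrographs at 10,000–12,000× covered 20–25 mononuclear cells per sample, from multiple fields. Two blinded scorers counted AV by morphological criteria, excluding mitochondria-like structures, and their counts were averaged. A mixed-effects model used time (baseline, week 3, week 9) and a random subject effect.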
# [4] = Population pharmacokinetics of HCQ in whole blood; type: in vivo, human
# [5] = tested on: autophagic vacuoles in peripheral blood mononuclear cells; assay: PK-PD analysis; type: in vivo, human; settings: at 9 wk
# [6] = tested on: newly diagnosed glioblastoma; settings: phase III trial, RT plus concomitant and adjuvant TMZ; cited from earlier work
# [7] = HCQ 800 mg/d with RT + TMZ, during chemoradiation
# [8] = phase II, n = 76, HCQ + RT + TMZ
smiles,measurement,setting,value
"CCN(CC)CCCC(C)Nc1ccnc2cc(Cl)ccc12 (stereo not shown) [CQ, Chloroquine]",median overall survival,newly diagnosed GB,trend toward increased median overall survival
"CCN(CCO)CCCC(C)Nc1ccnc2cc(Cl)ccc12 (stereo not shown) [HCQ, hydroxychloroquine]",dose-limiting toxicities (DLTs),[1]; HCQ 200 mg/d with RT + TMZ,no dose-limiting toxicities
same,dose-limiting toxicities (DLTs),[1]; HCQ 400 mg/d with RT + TMZ,no dose-limiting toxicities; also recorded: no further DLTs were observed
same,dose-limiting toxicities (DLTs),"[1]; HCQ 600 mg/d with RT + TMZ, 3 patients",no DLTs
same,dose-limiting toxicity,[1]; HCQ 800 mg/d with RT + TMZ,early and severe myelosuppression; also recorded: dose-limiting myelosuppression
same,subjects with Grade 3 and 4 neutropenia and thrombocytopenia,[1]; HCQ 800 mg/d with RT + TMZ,3/3
same,patients with grade 4 neutropenia,[1]; [7],2/3
same,patients with grade 4 thrombocytopenia,[1]; [7],3/3
same,other grade 2 toxicities common to all dose levels,[1]; HCQ 200 to 800 mg/d with RT + TMZ,"nausea, fatigue, constipation, and diarrhea"
same,maximum tolerated dose (MTD) of HCQ,"[1]; oral daily, in combination with RT and concurrent and adjuvant TMZ",600 mg/day
same,patients off treatment due to toxicity,"[2]; phase I and II patients, RT + TMZ + HCQ",3%
same,"Abdominal pain, Grade 3",[2]; [8],1 (1) number of patients (%)
same,"Abdominal pain, Total (grade 3 and 4)",[2]; [8],1 (1) number of patients (%)
same,"Alanine aminotransferase increased, Grade 3",[2]; [8],2 (3) number of patients (%)
same,"Alanine aminotransferase increased, Total (grade 3 and 4)",[2]; [8],2 (3) number of patients (%)
same,"Blood bilirubin increased, Total (grade 3 and 4)",[2]; [8],1 (1) number of patients (%)
same,"Constipation, Grade 4",[2]; [8],1 (1) number of patients (%)
same,"Constipation, Total (grade 3 and 4)",[2]; [8],1 (1) number of patients (%)
same,"Eye disorders, Grade 3",[2]; [8],1 (1) number of patients (%)
same,"Eye disorders, Total (grade 3 and 4)",[2]; [8],1 (1) number of patients (%)
same,"Fatigue, Grade 3",[2]; [8],1 (1) number of patients (%)
same,"Fatigue, Total (grade 3 and 4)",[2]; [8],1 (1) number of patients (%)
same,"Neutrophil count decreased, Grade 3",[2]; [8],3 (4) number of patients (%)
same,increase in mean autophagic vacuole count (mixed-effects model),"[3]; all patients (n = 40), P = 0.041",0.075 per wk
same,treatment-associated increase in AV diameter,"[3]; one patient, 800 mg HCQ cohort",2.5 fold
same,treatment-associated increase in AV perimeter,"[3]; one patient, 800 mg HCQ cohort",10 fold
same,treatment-associated increase in percent of cytoplasm involved by AV,"[3]; one patient, 800 mg HCQ cohort",9 fold
same,relationship of HCQ exposure / whole blood concentration to dose,[4]; HCQ 200 to 800 mg/d,dose-proportional relationship; also recorded: dose-proportional and sustained exposure
same,time-dependent trend of HCQ concentrations in whole blood,[4]; groups of patients receiving the same dose,did not show a significant time-dependent trend
same,mean tlag (individual estimates),"[4]; individual PK parameter estimates derived from the population model, range 0.97 to 1.25",1.06 h
same,mean V/F (individual estimates),"[4]; individual PK parameter estimates derived from the population model, range 26 to 5483",483.96 L
same,V2/F (individual estimates),"[4]; individual PK parameter estimates derived from the population model, range 558 to 2208",963 L
same,PK-PD correlation in PBMC,[5],not significant
"Cn1nnc2c(C(N)=O)ncn2c1=O [TMZ, temozolomide]",failure rate (death),[6],0.6 per person-year of follow-up
